# Fewer inactive variants are shown than the library holds.
# B1: tRNA (parent)
# chain: GUUCCGUUGGCGUAAUGGUAACGCGUCUCCCUCCUAAGGAGAAGACUGCGGGUUCGAGUCCCGUACGGAACG
# Variants of: B1
# Test: yeast fitness relative to wild type (ratio to wild type); higher = fitter; tRNA-Arg(CCU), competitive growth, 37 C, YPD
# Method in brief: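 Start and end populations of a pooled competition were compared by 100-nucleotide paired-end sequencing of gene amplicons. The Saccharomyces cerevisiae strains carried tRNA-Arg(CCU) gene variants at the native genomic locus, synthesised with a 3% per-site mutation rate at 69 sites, and competed in YPD at 37°C for 24 hours in six parallel replicates. Darwinian fitness relative to wild type was based on the change in genotype frequencies. Genotypes required ≥ 100 starting reads, and estimates < 0.5 were set to 0.5.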
row,Variant,yeast fitness
1,GGUCCGUUGGCGUAAUGGUAACGCGCCUCCCUCCUAAGGAGAAGACUGCGGGUUCGAGUCCCGUACGGAACG,0.918
2,GGUCCGUUGGCGUAAUGGUAACGCGCCUCCCUCCUAAGGAGAAGACUGCGGGUUCAAGUCCCGUACGGAACG,0.547
3,GGUCCGUUGGCGUAAUGGUAACGCGGCUCCCUCCUAAGGAGAAGACUGGGGGUUCGAGUCCCGUACGGAACG,0.724
4,GGUCCGUUGGCGUAAUGGUAACGCGGCUCCCUCCUAAGGAGAACACUGCGGGUUCGAAUCCCGUGCGGAACG,≤ 0.5
5,GGUCCGUUGGCGUAAUGGUAACGCGUCACCCUCCUAAGGAGAAGACUGCGGGUUCGAGUCCCGUACGGAACG,0.645
6,GGUCCGUUGGCGUAAUGGUAACGCGUCAGCCUCCUAAGGAGAAGACUGCGAGUUCAAGUCCCGUACCGAACG,≤ 0.5
7,GGUCCGUUGGCGUAAUGGUAACGCGUCCCCCUCCUAAGGAGAAGACUGCGGGUUCGAGUCCCGUACGGAACG,0.825
8,GGUCCGUUGGCGUAAUGGUAACGCGUCGCCCUCCUAAGGAGAAGACUGCGCGUUCGAGUCCCGAAUGGCACG,≤ 0.5
9,GGUCCGUUGGCGUAAUGGUAACGCGUCUCCCCCCUAAGGGGAAGACUGCGGGUUCGAGUCCCGUACGGAACG,≤ 0.5
10,GGUCCGUUGGCGUAAUGGUAACGCGUCUCCCUCCCAAGGAGCAGACAGCGGGUUCGAGUCCCCUACGGCACG,≤ 0.5
11,GGUCCGUUGGCGUAAUGGUAACGCGUCUCCCUCCGAAGGAGAAGGCUGGGGGUUCGAGCUCCGUACGGCACG,0.618
12,GGUCCGUUGGCGUAAUGGUAACGCGUCUCCCUCCUAAGGAGAAGACGGCGGGUUCGAGUCCCGUACGGAACG,0.546
13,GGUCCGUUGGCGUAAUGGUAACGCGUCUCCCUCCUAAGGAGAAGACUGCGGGUACGAGUCUCGUCCUGAACG,0.576
14,GGUCCGUUGGCGUAAUGGUAACGCGUCUCCCUCCUAAGGAGAAGACUGCGGGUCCGAGUCCCGUACGGAACG,0.962
15,GGUCCGUUGGCGUAAUGGUAACGCGUCUCCCUCCUAAGGAGAAGACUGCGGGUGCGAGUCCCGUACGGAACG,≤ 0.5
16,GGUCCGUUGGCGUAAUGGUAACGCGUCUCCCUCCUAAGGAGAAGACUGCGGGUUCGAGCCCCGUAAAGAACG,≤ 0.5
17,GGUCCGUUGGCGUAAUGGUAACGCGUCUCCCUCCUAAGGAGAAGACUGCGGGUUCGAGUCCCGAACGGAACG,0.776
18,GUACCGUUGGCGUAAUGGUAACGCGUCUCCCUCCUAAGGAGAAGACUGCGGGUUCGAGUCCCGUACGGAACG,1
19,GUACCGUUGGCGUCAUGGUAACGCGUCUCCCUCCUAAGGAGAAGACUGCGGGUUCGAGUCCCGUACGGAACG,0.567

row,Variant,yeast fitness
1,GUACCGUUGGCGUCAUGGUCACGCGUCAGCCCCCUAAGAAGAAGACUGCGGGUUCGAGUCCCGUACGGACCG,≤ 0.5
2,GUACCGUUGGCGUCAUGGUACCGCGUCUCCCUCCUAAGGAAAACACCGUGGGUUCAAGUCCCGUACGGAACG,≤ 0.5
3,GUACCGUUGGCGUCAUGGUAACGCGUCUCCCUCCUACGGAGAAGACUGUGGGUUCGAGUCCCGUACGGAACG,≤ 0.5
4,GUACCGUUGGCGUCAUGGUAACGCGUCUCCCUCCUACGGAGAAGACAGCGGGUUCGAGUCCCGUACGGAACG,≤ 0.5
5,GUACCGUUGGCGUCAUGGUAACGGGUCUCCCUGCUAAGGAGAAGACUGCGGGUUCGAGUCCCGUACGGAACG,≤ 0.5
6,GUACCGUUGGCGUGGUGGUUACGCGUCUCCCUCCUAGGGAAAAGACUGCGGGUUCGAGUCCUGUAUGGAACG,≤ 0.5
7,GUACCGUUGGCGUGAUGGUAACGCGUCUCCCUCCUAAGGAGAAGACUGCGGGUUUGAGUCCCCUACGGAACG,≤ 0.5
8,GUACCGUUGGCGUGAUGGUAACCCGUCUCCCUCCUAAGGAGAAGACUGCGGGUUCGAGUCCCGUACGGAACG,0.716
9,GUACCGUUGGCGUGAUGGUAACCCGUCUCCCUCCUAAGGAGAAGACUGGGGGUUCGAGUCCCGUACGGAACG,0.503
10,GUACCGUUGGCGUUAUGGUCACGCGUCUCCCUCCUAAGGAGAAGACUGCGGGUUCGAGUCCCGUACGGAACG,≤ 0.5
11,GUACCGUUGGCGUUAUGGUAACGCGUCUCCCUCCUAAGGAGUAGACUGCGGGUUAGAGUCCCGUACGGAACG,≤ 0.5
12,GUACCGUUGGCGUUAUGGUAACGCGUCUCCCUCCUAAGGAGAAGAGUGCGGGUUCGAGUCCCGUACGGAACG,≤ 0.5
13,GUACCGUUGGCGUUAUGGUAACGCGUCUCCCUCCUAAGGAGAAGACUGCGGGUUCGAGUUCUGUACGGAGCG,0.651
14,GUACCGUUGGCGUUAUGGUAACGCGUCUCCCUCCUAAGGACAAGACUGCGGGUUCGAGUCCCGUACCGAACG,≤ 0.5
15,GUACCGUUGGCGUUAUGGUAACGCGUCUCCCUCCUAAGGAGAAGACUGCAGGUUCGAGUCCCGUACGGCACG,≤ 0.5
16,GUACCGUUGGCGUACUGGUAACGCGUCUCCCUCCUAAGGAGAAGACUGCGGGUUCGAGUCCCGUACGGAACG,0.659
17,GUACCGUUGGCGUACUCGUAACGCGUCUCCCUCCUAAGGAGAAGACUGCGGGUUCGAGUCCCGUACGGAACG,0.507
18,GUACCGUUGGCGUACAGGUAACGCGUCUCCCUCCAAAGGAGAAGACUGCGGCUUAGAGUCCCGUACGGAACG,≤ 0.5
